# What was measured:
# Rattus norvegicus [1] = species on record: Rattus norvegicus; assay: Tested for biodistribution of compound at 10 min in rat blood; type: ADME, organism-based; details: in vivo
# Summary of the method: (§1)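 Wistar rats under ether anesthesia were dosed through the femoral vein with 0.1 mL of 99mTc complex (3-6 μCi) and dissected 5-60 min pi. Tissue radioactivity was γ-counted against a 1% injected-dose standard and expressed as % dose/organ. Blood and muscle were calculated from sample weight assuming 7% and 43% of body weight.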
# Mus musculus [2] = species on record: Mus musculus; assay: Tested for biodistribution of compound at 1 min in mice blood; type: ADME, organism-based; details: in vivo
# Summary of the method: (§2)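 Male Swiss albino mice, at least five per group, received 0.1 mL (2-3 μCi) of HPLC-purified 99mTc complex reconstituted in 50% methanol by tail vein. They were killed by cardiectomy under light ether anesthesia at set times (1-60 min pi). Organs were weighed and γ-counted against a 1% injected-dose standard to give % dose/organ. Blood and muscle were taken as 7% and 43% of body weight.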
# Mus musculus [3] = species on record: Mus musculus; assay: Tested for biodistribution of compound at 30 min in mice brain; type: ADME, organism-based; details: in vivo, 0.5 h; summary of the method: as §2
# Mus musculus [4] = species on record: Mus musculus; assay: Tested for biodistribution of compound at 60 min in mice muscle; type: ADME, organism-based, Muscle tissue; details: in vivo, 1 h
# Summary of the method: (§3)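 Male Swiss albino mice, at least five per group, received HPLC-purified 99mTc complex by tail vein. The complex was reconstituted in 50% methanol (0.1 mL, 2-3 μCi). Mice were killed by cardiectomy under light ether at 1-60 min pi. Organs were weighed and γ-counted against a 1% injected-dose standard to give % dose/organ. Blood and muscle were taken as 7% and 43% of body weight.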
# Mus musculus [5] = species on record: Mus musculus; assay: Tested for biodistribution of compound at 30 min in mice intestine; type: ADME, organism-based; details: in vivo, 0.5 h; summary of the method: as §2
# Rattus norvegicus [6] = species on record: Rattus norvegicus; assay: Tested for biodistribution of compound at 10 min in rat kidney; type: ADME, organism-based; details: in vivo; summary of the method: as §1
# Mus musculus [7] = species on record: Mus musculus; assay: Tested for biodistribution of compound at 60 min in mice kidney; type: ADME, organism-based; details: in vivo, 1 h; summary of the method: as §3
# Rattus norvegicus [8] = species on record: Rattus norvegicus; assay: Tested for biodistribution of compound at 60 min in rat blood; type: ADME, organism-based; details: in vivo, 1 h
# Rattus norvegicus [9] = species on record: Rattus norvegicus; assay: Tested for biodistribution of compound at 10 min in rat intestine; type: ADME, organism-based; details: in vivo; summary of the method: as §1
# Rattus norvegicus [10] = species on record: Rattus norvegicus; assay: Tested for biodistribution of compound at 60 min in rat muscle; type: ADME, organism-based, Muscle tissue; details: in vivo, 1 h
# Mus musculus [11] = species on record: Mus musculus; assay: Tested for biodistribution of compound at 5 min in mice brain; type: ADME, organism-based; details: in vivo; summary of the method: as §3
# Mus musculus [12] = species on record: Mus musculus; assay: Tested for biodistribution of compound at 1 min in mice muscle; type: ADME, organism-based, Muscle tissue; details: in vivo; summary of the method: as §2
# Mus musculus [13] = species on record: Mus musculus; assay: Tested for biodistribution of compound at 5 min in mice heart; type: ADME, organism-based; details: in vivo; summary of the method: as §3
# Mus musculus [14] = species on record: Mus musculus; assay: Tested for biodistribution of compound at 60 min in mice stomach; type: ADME, organism-based; details: in vivo, 1 h; summary of the method: as §3
# Mus musculus [15] = species on record: Mus musculus; assay: Tested for biodistribution of compound at 10 min in mice blood; type: ADME, organism-based; details: in vivo; summary of the method: as §2
# Mus musculus [16] = species on record: Mus musculus; assay: Tested for biodistribution of compound at 30 min in mice heart; type: ADME, organism-based; details: in vivo, 0.5 h; summary of the method: as §2
# Mus musculus [17] = species on record: Mus musculus; assay: Tested for biodistribution of compound at 10 min in mice liver; type: ADME, organism-based; details: in vivo; summary of the method: as §2
# Rattus norvegicus [18] = species on record: Rattus norvegicus; assay: Tested for biodistribution of compound at 5 min in rat liver; type: ADME, organism-based; details: in vivo
# Rattus norvegicus [19] = species on record: Rattus norvegicus; assay: Tested for biodistribution of compound at 5 min in rat blood; type: ADME, organism-based; details: in vivo
# Mus musculus [20] = species on record: Mus musculus; assay: Tested for biodistribution of compound at 1 min in mice stomach; type: ADME, organism-based; details: in vivo; summary of the method: as §2
# Mus musculus [21] = species on record: Mus musculus; assay: Tested for biodistribution of compound at 10 min in mice kidney; type: ADME, organism-based; details: in vivo; summary of the method: as §2
# Mus musculus [22] = species on record: Mus musculus; assay: Tested for biodistribution of compound at 1 min in mice brain; type: ADME, organism-based; details: in vivo; summary of the method: as §2
# Rattus norvegicus [23] = species on record: Rattus norvegicus; assay: Tested for biodistribution of compound at 10 min in rat lungs; type: ADME, organism-based, Lung; details: in vivo; summary of the method: as §1
# Rattus norvegicus [24] = species on record: Rattus norvegicus; assay: Tested for biodistribution of compound at 60 min in rat kidney; type: ADME, organism-based; details: in vivo, 1 h
# Mus musculus [25] = species on record: Mus musculus; assay: Tested for biodistribution of compound at 30 min in mice spleen; type: ADME, organism-based; details: in vivo, 0.5 h; summary of the method: as §2
# Mus musculus [26] = species on record: Mus musculus; assay: Tested for biodistribution of compound at 1 min in mice heart; type: ADME, organism-based; details: in vivo; summary of the method: as §2
# Mus musculus [27] = species on record: Mus musculus; assay: Tested for biodistribution of compound at 1 min in mice kidney; type: ADME, organism-based; details: in vivo; summary of the method: as §2
# Rattus norvegicus [28] = species on record: Rattus norvegicus; assay: Tested for biodistribution of compound at 60 min in rat liver; type: ADME, organism-based; details: in vivo, 1 h
# Mus musculus [29] = species on record: Mus musculus; assay: Tested for biodistribution of compound at 60 min in mice blood; type: ADME, organism-based; details: in vivo, 1 h; summary of the method: as §3
# Mus musculus [30] = species on record: Mus musculus; assay: Tested for biodistribution of compound at 10 min in mice spleen; type: ADME, organism-based; details: in vivo; summary of the method: as §2
# Rattus norvegicus [31] = species on record: Rattus norvegicus; assay: Tested for biodistribution of compound at 10 min in rat s. intestine; type: ADME, organism-based; details: in vivo; summary of the method: as §1
# Mus musculus [32] = species on record: Mus musculus; assay: Tested for biodistribution of compound at 30 min in mice kidney; type: ADME, organism-based; details: in vivo, 0.5 h; summary of the method: as §2
# Rattus norvegicus [33] = species on record: Rattus norvegicus; assay: Tested for biodistribution of compound at 5 min in rat l intestine; type: ADME, organism-based; details: in vivo
# Rattus norvegicus [34] = species on record: Rattus norvegicus; assay: Tested for biodistribution of compound at 10 min in rat liver; type: ADME, organism-based; details: in vivo; summary of the method: as §1
# Mus musculus [35] = species on record: Mus musculus; assay: Tested for biodistribution of compound at 60 min in mice spleen; type: ADME, organism-based; details: in vivo, 1 h; summary of the method: as §3
# Rattus norvegicus [36] = species on record: Rattus norvegicus; assay: Tested for biodistribution of compound at 30 min in rat kidney; type: ADME, organism-based; details: in vivo, 0.5 h; summary of the method: as §1
# Mus musculus [37] = species on record: Mus musculus; assay: Tested for biodistribution of compound at 30 min in mice stomach; type: ADME, organism-based; details: in vivo, 0.5 h; summary of the method: as §2
# Mus musculus [38] = species on record: Mus musculus; assay: Tested for biodistribution of compound at 60 min in mice heart; type: ADME, organism-based; details: in vivo, 1 h; summary of the method: as §3
# Rattus norvegicus [39] = species on record: Rattus norvegicus; assay: Tested for biodistribution of compound at 10 min in rat brain; type: ADME, organism-based; details: in vivo; summary of the method: as §1
# Rattus norvegicus [40] = species on record: Rattus norvegicus; assay: Tested for biodistribution of compound at 30 min in rat spleen; type: ADME, organism-based; details: in vivo, 0.5 h
# Rattus norvegicus [41] = species on record: Rattus norvegicus; assay: Tested for biodistribution of compound at 30 min in rat blood; type: ADME, organism-based; details: in vivo, 0.5 h; summary of the method: as §1
# Rattus norvegicus [42] = species on record: Rattus norvegicus; assay: Tested for biodistribution of compound at 60 min in rat spleen; type: ADME, organism-based; details: in vivo, 1 h
# Mus musculus [43] = species on record: Mus musculus; assay: Tested for biodistribution of compound at 10 min in mice intestine; type: ADME, organism-based; details: in vivo; summary of the method: as §2
# Mus musculus [44] = species on record: Mus musculus; assay: Tested for biodistribution of compound at 10 min in mice stomach; type: ADME, organism-based; details: in vivo; summary of the method: as §2
# Mus musculus [45] = species on record: Mus musculus; assay: Tested for biodistribution of compound at 10 min in mice lungs; type: ADME, organism-based, Lung; details: in vivo; summary of the method: as §2
# Mus musculus [46] = species on record: Mus musculus; assay: Tested for biodistribution of compound at 5 min in mice stomach; type: ADME, organism-based; details: in vivo; summary of the method: as §3
# Mus musculus [47] = species on record: Mus musculus; assay: Tested for biodistribution of compound at 10 min in mice muscle; type: ADME, organism-based, Muscle tissue; details: in vivo; summary of the method: as §2
# Rattus norvegicus [48] = species on record: Rattus norvegicus; assay: Tested for biodistribution of compound at 5 min in rat stomach; type: ADME, organism-based; details: in vivo
substance,measurement,setting,value
"[4-methoxythio)phenolato][N,N-bis(2-mercaptoethyl)-N',N'-diethylethylenediamine] oxotechnetium",Dose/organ,Rattus norvegicus [1],17.72%
same,Dose/organ,Mus musculus [2],5.24%
same,Dose/organ,Mus musculus [3],1.71%
same,Dose/organ,Mus musculus [4],6.86%
same,Dose/organ,Mus musculus [5],18.99%
same,Dose/organ,Rattus norvegicus [6],4.26%
same,Dose/organ,Mus musculus [7],1.59%
same,Dose/organ,Rattus norvegicus [8],4.8%
same,Dose/organ,Rattus norvegicus [9],2.7%
same,Dose/organ,Rattus norvegicus [10],10.6%
same,Dose/organ,Mus musculus [11],3.01%
same,Dose/organ,Mus musculus [12],17.26%
same,Dose/organ,Mus musculus [13],0.74%
same,Dose/organ,Mus musculus [14],2.34%
same,Dose/organ,Mus musculus [15],1.53%
same,Dose/organ,Mus musculus [16],0.19%
same,Dose/organ,Mus musculus [17],14.14%
same,Dose/organ,Rattus norvegicus [18],19.32%
same,Dose/organ,Rattus norvegicus [19],18.89%
same,Dose/organ,Mus musculus [20],0.15%
same,Dose/organ,Mus musculus [21],3.18%
same,Dose/organ,Mus musculus [22],3.56%
same,Dose/organ,Rattus norvegicus [23],7.78%
same,Dose/organ,Rattus norvegicus [24],8.73%
same,Dose/organ,Mus musculus [25],0.38%
same,Dose/organ,Mus musculus [26],3.6%
same,Dose/organ,Mus musculus [27],1.7%
same,Dose/organ,Rattus norvegicus [28],35.74%
same,Dose/organ,Mus musculus [29],1.21%
same,Dose/organ,Mus musculus [30],0.36%
same,Dose/organ,Rattus norvegicus [31],6.34%
same,Dose/organ,Mus musculus [32],2.19%
same,Dose/organ,Rattus norvegicus [33],2.64%
same,Dose/organ,Rattus norvegicus [34],24.09%
same,Dose/organ,Mus musculus [35],0.21%
same,Dose/organ,Rattus norvegicus [36],6.33%
same,Dose/organ,Mus musculus [37],1.24%
same,Dose/organ,Mus musculus [38],0.12%
same,Dose/organ,Rattus norvegicus [39],1.16%
same,Dose/organ,Rattus norvegicus [40],0.3%
same,Dose/organ,Rattus norvegicus [41],7.47%
same,Dose/organ,Rattus norvegicus [42],0.46%
same,Dose/organ,Mus musculus [43],9.61%
same,Dose/organ,Mus musculus [44],1.2%
same,Dose/organ,Mus musculus [45],9.78%
same,Dose/organ,Mus musculus [46],0.96%
same,Dose/organ,Mus musculus [47],16.49%
same,Dose/organ,Rattus norvegicus [48],2.18%
